Results published in ChEMBL document CHEMBL3102812 (J Med Chem, 2013).
Calls of active or inactive are those of the source. The rule behind the calls is not given here.

Tests used:
[1] = Plasma concentration in Swiss mouse at 20 mg/kg, po after 0.5 hrs by LC/MS analysis
Trypanosoma cruzi [2] = assay: Antitrypanosomal activity against Trypanosoma cruzi Tulahuen 6 infected in Swiss mouse assessed as reduction in blood parasitemia at 20 mg/kg, po qd administered on day 8 post-infection for 10 days by microscopic analysis; assay type: functional, organism-based; design: dose 20 mg/kg
Summary of the method: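 Infected Swiss mice dosed orally at 20 mg/kg once daily for up to 10 days starting day 8 pi; blood parasitemia followed by microscopy throughout dosing, scored as cleared or not during the dosing period.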

[3] = Plasma concentration in Swiss mouse at 20 mg/kg, po after 24 hrs by LC/MS analysis
Trypanosoma cruzi [4] = assay: Antitrypanosomal activity against Trypanosoma cruzi Tulahuen 6 amastigotes infected in rat L6 cells after 96 hrs by colorimetric method; assay type: functional, organism-based; conditions: Tulahuen 6, L6, 96 h
Mus musculus = assay: Toxicity in Swiss mouse at 20 mg/kg, po; conditions: in vivo
Trypanosoma cruzi [5] = assay: Antitrypanosomal activity against Trypanosoma cruzi Tulahuen 6 infected in Swiss mouse assessed as mouse survival at 100 mg/kg, po qd administered on day 8 post-infection for 20 days followed by 10 days non-treatment period followed by three cycles of immunosuppression measured on day 58 post-infection by microscopic analysis; assay type: functional, organism-based; design: dose 100 mg/kg
Trypanosoma cruzi [6] = assay: Antitrypanosomal activity against Trypanosoma cruzi Tulahuen 6 infected in Swiss mouse assessed as mouse survival at 100 mg/kg, po qd administered on day 8 post-infection measured on same day by microscopic analysis; assay type: functional, organism-based; design: dose 100 mg/kg

concentration at 0.5 h [1] [nM]	concentration at 24 h [3] [nM]	IC50 (Trypanosoma cruzi [4]) [nM]	SMILES	Activity (Trypanosoma cruzi [2])	Activity (Mus musculus)	Activity (Trypanosoma cruzi [5])	Activity (Trypanosoma cruzi [6])
3260	1	61	CC(C)(C)NC(=O)N1CCC(NC(c2ccc(C(F)(F)F)cc2)c2cccnc2)CC1 (configuration not stated)	inactive	Non-toxic	–	–
–	–	–	O=C(Cn1ccnc1[N+](=O)[O-])NCc1ccccc1	–	–	inactive	Active
